Results taken from ChEMBL document CHEMBL4513216, “Probing the Open Global Health Chemical Diversity Library for Multistage-Active Starting Points for Next-Generation Antimalarials” (ACS Infect Dis, 2020).

Assay: Toxicity liver stage against HepG2, at 10uM
Format: cell-based
Parameters: test concentration 10 uM, cell line HepG2-A16-CD81EGFP
Details: human, HepG2-A16-CD81EGFP cells; read-out: INHIBITION
How it was run: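 Uninfected HepG2-A16-CD81EGFP cells, 3 × 10^3 per well, 1536-well, plated on prespotted compound at 10 μM final, parasite-free screening media added to match infected plates; puromycin 10 μM positive, DMSO 0.5% negative; run in parallel with 48 h PbLuc assay at 37 °C, 5% CO2; viability by CellTiter-Glo luminescence, normalized to controls.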

## OCCc1cc(CC2(NCc3ccncc3)COC2)no1
  cytotoxicity at 10 µM: -3.56%

## COc1cccc(CN2C[C@@H](F)[C@@H](OCc3nc4cnccc4[nH]3)C2)c1
  cytotoxicity at 10 µM: -1.72%

## CCc1c(C)sc2c1c(N)nc(=O)n2CCN(C)C
  cytotoxicity at 10 µM: 3.85%

## Cc1nn(-c2ccc(C(=O)O)cc2)c2c1C(C(F)(F)F)SCC(=O)N2 (stereo not drawn)
  cytotoxicity at 10 µM: -1.24%

## O=C(NCCc1ccccc1)NCC(O)c1cccs1 (stereo not drawn)
  cytotoxicity at 10 µM: -11.9%

## COc1cccc2sc(N(C)CC(=O)NCc3nc(C)no3)nc12
  cytotoxicity at 10 µM: -1.53%

## O=S(=O)(c1ccccc1)N1C[C@@H]2CCN[C@@H]2C1
  cytotoxicity at 10 µM: 2.58%

## CCc1nc(-c2noc3ccc(C(=O)N(C)CCOC)cc23)co1
  cytotoxicity at 10 µM: -138%

## COCC1c2nnn(CC3CC3)c2CCN1C(=O)CS(C)(=O)=O (stereo not drawn)
  cytotoxicity at 10 µM: -129%

## O=C(NCc1ccccc1)N1CCC2(CC(=O)N(c3ccccc3)C2)C1 (stereo not drawn)
  cytotoxicity at 10 µM: 2.61%

## O=C(NCC1CCCO1)c1nc2c(s1)CCCN2CC1CC1 (stereo not drawn)
  cytotoxicity at 10 µM: -0.843%

## O=C1CC[C@H]2[C@H](CCN2C(=O)c2ccc[nH]2)N1CCN1CCOCC1
  cytotoxicity at 10 µM: 3.3%

## NC(=O)CSc1nnc2n1N=CN(c1ccccc1F)C2
  cytotoxicity at 10 µM: -3.78%

## COc1cccc(-c2nc(C)c(C(=O)N[C@@H](C)C(=O)O)s2)c1
  cytotoxicity at 10 µM: 6.51%

## CCCc1cc(=O)[nH]c2nnc(SCC(=O)NCc3ccc(C)cc3)n12
  cytotoxicity at 10 µM: -15.7%

## O=C(NCC(Cc1cccc(F)c1)N1CCCC1=O)c1cnccn1 (stereo not drawn)
  cytotoxicity at 10 µM: -5.06%

## Cc1nnn2c1COCC(CNC(=O)c1ccc3[nH]ccc3c1)C2 (stereo not drawn)
  cytotoxicity at 10 µM: -10.7%

## CC(=O)N1CC[C@H]2OCC[C@@H](C(=O)N3CCCCO3)[C@@H]2C1
  cytotoxicity at 10 µM: -5.1%

## O=C(NCC1CC1)C1CN(C(=O)c2ccncc2)CC12CCOCC2 (stereo not drawn)
  cytotoxicity at 10 µM: 0.381%

## COc1c(C(=O)NCC2CCCO2)nnn1Cc1ccccc1 (stereo not drawn)
  cytotoxicity at 10 µM: 7.47%

## CCN1CCN(c2nc(C(C)C)nc3c(C)nn(CC)c23)CC1
  cytotoxicity at 10 µM: -12.6%

## Cc1cccc(Nc2noc3c2CN(C(=O)c2ccn(C)n2)CC3)c1C
  cytotoxicity at 10 µM: -0.61%

## COc1ccccc1N1CC(NC(=O)Cn2cc(C(C)C)nn2)CC1=O (stereo not drawn)
  cytotoxicity at 10 µM: 11.5%

## Nc1nc(N)c2c(n1)OC1(CCN(Cc3nccs3)C1)C2 (stereo not drawn)
  cytotoxicity at 10 µM: 0.861%

## O=C(NCc1ccc2c(c1)OCO2)[C@H]1C=CCN1c1ncccn1
  cytotoxicity at 10 µM: -4.52%

## CN(C)c1ccc(CC2CCCN(c3cnccn3)C2)nn1 (stereo not drawn)
  cytotoxicity at 10 µM: 4.71%

## O=C(C1CCC1)N1CCCC(c2ccnc(Nc3cnccn3)n2)C1 (stereo not drawn)
  cytotoxicity at 10 µM: -22.7%

## O=C(c1cscn1)N1CCC(Cc2cnc3[nH]ccc3c2)C1 (stereo not drawn)
  cytotoxicity at 10 µM: -26.5%

## NC(=O)CN(CC(N)=O)Cc1cccc(Oc2ccccc2)c1
  cytotoxicity at 10 µM: -5.05%

## O=C(CCc1nnc(-c2ccccc2)o1)N1CCCC1c1ccc[nH]1 (stereo not drawn)
  cytotoxicity at 10 µM: -3.33%

## CNC(=O)c1cccc(CNC2CCCSc3ccccc32)c1 (stereo not drawn)
  cytotoxicity at 10 µM: -2.64%

## CCn1cnnc1CNC(=O)NC(c1ccccc1)C1CCCC1 (stereo not drawn)
  cytotoxicity at 10 µM: 12%

## CC(O)CCN(C)S(=O)(=O)Cc1ccc(Cl)c(Cl)c1 (stereo not drawn)
  cytotoxicity at 10 µM: 3.92%

## CN(C)C(=O)Cn1cnc2c(Br)cccc2c1=O
  cytotoxicity at 10 µM: -8.97%

## CNS(=O)(=O)c1cccc(CNc2ccc(C#N)cn2)c1
  cytotoxicity at 10 µM: -4.36%

## O=C1CCN(C(=O)C2(c3ccc(F)cc3)CCCCC2)CCN1
  cytotoxicity at 10 µM: -7.4%

## CCS(=O)(=O)N1CCC(Nc2ccc(C#N)cc2F)CC1
  cytotoxicity at 10 µM: 5.65%

## CCc1cc(NC(=O)N2CCC(Oc3cccnc3)C2)n(C)n1 (stereo not drawn)
  cytotoxicity at 10 µM: 5.95%

## Cc1noc(C)c1NS(=O)(=O)c1cc(C(=O)O)cc(Cl)c1Cl
  cytotoxicity at 10 µM: 6.14%

## O=C(NCCN1CCOCC1)c1ccc(-c2ccccc2)[nH]c1=O
  cytotoxicity at 10 µM: 1.58%

## Cc1ccc(C(=O)NCCN2CCOCC2)c(=O)[nH]1
  cytotoxicity at 10 µM: -8.44%

## N#Cc1ccnc(N2CCN(CC(O)c3ccccc3Cl)CC2)c1 (stereo not drawn)
  cytotoxicity at 10 µM: 1.7%

## Cc1nnc(C(C)NCC2(c3ccc(F)cc3)CCCCC2)o1 (stereo not drawn)
  cytotoxicity at 10 µM: 2.39%

## CC1(NC(=O)Cc2csc(NC(=O)c3ccccc3)n2)CCS(=O)(=O)C1 (stereo not drawn)
  cytotoxicity at 10 µM: 0.271%

## O=C(NCCCN1CCOCC1)c1cc(-c2ccccc2)[nH]n1
  cytotoxicity at 10 µM: -161%

## O=C(NCc1ccccc1F)NC1CCCN(c2ncccn2)C1 (stereo not drawn)
  cytotoxicity at 10 µM: 7.81%

## O=C(NCc1nnc2n1CCC2)NCC1(c2cccc(F)c2)CC1
  cytotoxicity at 10 µM: -6.03%

## CCOC(=O)c1nc(CN2CCN(C(C)C(=O)NC3CC3)CC2)cs1 (stereo not drawn)
  cytotoxicity at 10 µM: -2.52%

## NC(=O)CCS(=O)(=O)Cc1ccc(OCC(F)(F)F)cc1
  cytotoxicity at 10 µM: -4.16%

## CCS(=O)(=O)CC(=O)NC1(c2ccc(Cl)c(Cl)c2)CC1
  cytotoxicity at 10 µM: -2.6%

## c1cncc(-c2ccnn2CN2CCC3(CC2)OCCO3)c1
  cytotoxicity at 10 µM: 8.19%

## O=C1NCCN1C1CCN(Cc2ccccn2)CC1
  cytotoxicity at 10 µM: 4.08%

## Cc1cnn(CC2CCCN2Cc2coc(-c3ccccc3)n2)c1 (stereo not drawn)
  cytotoxicity at 10 µM: -5.26%

## CN(C)C(=O)NC1COC2(CCN(S(=O)(=O)c3ccccc3)CC2)C1 (stereo not drawn)
  cytotoxicity at 10 µM: -88.5%

## OCc1csc(N2CCCC(CO)(Cc3cccc(Cl)c3)C2)n1 (stereo not drawn)
  cytotoxicity at 10 µM: 8.87%

## CC1(c2ccccc2)CCC(=O)N(CC2(N3CCOCC3)CCCC2)C1 (stereo not drawn)
  cytotoxicity at 10 µM: 8.8%

## COCC1CCN(Cc2cc(O)c3c(C)ccc(C)c3n2)CC1
  cytotoxicity at 10 µM: -6.09%

## Clc1cccc2c3c([nH]c12)CCN(Cc1cc2n(n1)CCNC2)C3
  cytotoxicity at 10 µM: -0.735%

## O=C(O)C1(n2ccc(-c3ccco3)n2)CCN(Cc2ccsc2)CC1
  cytotoxicity at 10 µM: -129%

## CN1CCN(Cc2nnc(C3CCN(S(C)(=O)=O)CC3)n2C)CC1
  cytotoxicity at 10 µM: 4.67%

## Cn1cc(C(=O)N2CC[C@H](N3CCOCC3)[C@H](CCCO)C2)cn1
  cytotoxicity at 10 µM: -158%

## Cc1cc(C2CCC2)nc(N2CCC3(CCCN(C)C3=O)C2)n1 (stereo not drawn)
  cytotoxicity at 10 µM: -6.62%

## Cc1nonc1C(=O)N1CC[C@@]2(O)CCN(C3CCCCC3)C[C@H]2C1
  cytotoxicity at 10 µM: -132%

## Cc1ccc(C(N)=O)c(N2C[C@H]3OC(=O)N(C4CCCC4)[C@H]3C2)n1
  cytotoxicity at 10 µM: 5.54%

## O=C(N1CCCC1)N1CCCC(c2nccn2Cc2ccncc2)C1 (stereo not drawn)
  cytotoxicity at 10 µM: 8.2%

## Cc1c(Cl)c(C(=O)N2C[C@@H](C(=O)O)[C@H](c3cccnc3)C2)nn1C
  cytotoxicity at 10 µM: 6.21%

## Cc1ccc(C2(C(=O)N3CCC(n4cc(C(C)O)nn4)CC3)CC2)cc1 (stereo not drawn)
  cytotoxicity at 10 µM: -2.26%

## COC(=O)c1ccc(OC)c(CN2CCN(CC(C)C)C(=O)C2C)c1 (stereo not drawn)
  cytotoxicity at 10 µM: -20.3%

## Cc1onc(N)c1S(=O)(=O)N1CCCCC1C (stereo not drawn)
  cytotoxicity at 10 µM: 12.4%

## CNc1ncccc1C(=O)N1CCc2c(nc(N)[nH]c2=O)C1
  cytotoxicity at 10 µM: 3.61%

## Cn1ncc2c(N3CCN(CCO)CC3)nc(C3CCCC3)nc21
  cytotoxicity at 10 µM: -4.07%

## O=C(O)[C@@H]1CN(CCOCCO)C[C@H]1c1ccccc1
  cytotoxicity at 10 µM: -2.33%

## N#Cc1ccc(C(=O)N2CCC3(CC2)C(=O)Nc2ccccc23)cn1
  cytotoxicity at 10 µM: 13.5%

## Cc1nc2c(c(N3CC=CC3)n1)CCN(Cc1ccoc1)CC2
  cytotoxicity at 10 µM: -6.51%

## CC(C)n1ccnc1C1CCN(Cc2ccc(Cl)s2)CC1
  cytotoxicity at 10 µM: -7.09%

## COc1c(C2CCCN2C(=O)c2cnc(C)cn2)c(C)nn1C (stereo not drawn)
  cytotoxicity at 10 µM: 2.58%

## CC(=O)N(C)c1nc(CN2CCCC2Cn2nc(C)cc2C)cs1 (stereo not drawn)
  cytotoxicity at 10 µM: -10.3%

## Cc1nc(NC(=O)CCc2c(C)nc3cc(O)nn3c2C)sc1C
  cytotoxicity at 10 µM: -13.5%

## COc1cc(CCC(=O)NC2CCN(C)CC2)ccc1OCC(F)(F)F
  cytotoxicity at 10 µM: -8.82%

## Cc1ccc(C2=CCN(C(=O)C3CCN(C)C(=O)C3)CC2)cc1 (stereo not drawn)
  cytotoxicity at 10 µM: -12.1%

## CC(C)CN(C)Cc1nc2c(cnn2C)c(=O)[nH]1
  cytotoxicity at 10 µM: -12.3%

## Cn1cc(C2CCCN2CCc2nc3ccccc3c(=O)[nH]2)cn1 (stereo not drawn)
  cytotoxicity at 10 µM: -12.9%

## Cc1cc(C)c(CNC(=O)N2CCCC2c2ccccn2)c(=O)[nH]1 (stereo not drawn)
  cytotoxicity at 10 µM: 1.17%

## CC(=O)N1CCN(C(=O)CN2CCCC2Cn2nc(C)cc2C)CC1 (stereo not drawn)
  cytotoxicity at 10 µM: -12.2%

## O=C(NCCNc1ncccn1)N1CCN(c2nccs2)CC1
  cytotoxicity at 10 µM: -13.8%

## Cn1ccnc1CN1CCCC1Cn1cccn1 (stereo not drawn)
  cytotoxicity at 10 µM: -13.8%

## Cc1cnn(CC2CCCN2C(=O)CCc2ccncc2)c1 (stereo not drawn)
  cytotoxicity at 10 µM: -10.6%

## N#Cc1ccsc1C(=O)N1CCCN(Cc2cscn2)CC1
  cytotoxicity at 10 µM: 3.48%

## CC1COCCN1Cc1nc(-c2cccc(Br)c2)no1 (stereo not drawn)
  cytotoxicity at 10 µM: -3.04%

## Cc1noc2ncc(C(=O)NCC3CCOC3)cc12 (stereo not drawn)
  cytotoxicity at 10 µM: -1.47%

## Cn1ccnc1CN1CCN(CC(O)c2cccc(F)c2)CC1 (stereo not drawn)
  cytotoxicity at 10 µM: 1.59%

## Cc1cccc(CC(=O)N2CCN(c3nccn3C)CC2)c1
  cytotoxicity at 10 µM: 8.68%

## COCCN1CC2(CCN(C(=O)c3ccno3)CC2)c2ccccc21
  cytotoxicity at 10 µM: 0.729%

## CCS(=O)(=O)N1C[C@@H](Oc2ccccn2)[C@H]2OCCC[C@H]21
  cytotoxicity at 10 µM: 5.08%

## CCS(=O)(=O)N1CCCC2(CCCN2Cc2cccc(Cl)c2)C1 (stereo not drawn)
  cytotoxicity at 10 µM: -143%

## Cn1cnc2c(N3CCCC3)nc(C3CCN(CC4CC4)CC3)cc21
  cytotoxicity at 10 µM: -5.26%

## Cc1ccc(CN2C[C@@H](OCc3csc(C)n3)[C@H]3COC[C@H]32)s1
  cytotoxicity at 10 µM: -5.21%

## Cc1noc(C)c1CN1C[C@@H](OCc2ccccn2)[C@H]2OCCC[C@H]21
  cytotoxicity at 10 µM: -3.14%

## CC(C)CN1C[C@H]2CCN(c3ncccn3)CC[C@H]2S1(=O)=O
  cytotoxicity at 10 µM: -11.2%

## O[C@@H]1CCN(CC2CC2)[C@H]1Cc1ccccc1
  cytotoxicity at 10 µM: 3.57%

## c1cnc(NC[C@H]2OC[C@@H]3CCN(Cc4nccs4)C[C@@H]32)nc1
  cytotoxicity at 10 µM: -3.38%

## FC(F)(F)c1cccc(-c2c[nH]c(C3CCCN3)n2)c1 (stereo not drawn)
  cytotoxicity at 10 µM: -3.25%

## O=C(NCc1cn2c(n1)CN(Cc1cccc(F)c1)CC2)C1CCC1
  cytotoxicity at 10 µM: 8.79%

## CCc1ccc(CN2Cc3nccn3CC(Cn3cncn3)C2)o1 (stereo not drawn)
  cytotoxicity at 10 µM: -137%

## CO[C@H]1CN(C(=O)c2cccnc2)[C@@H]2CCCO[C@H]12
  cytotoxicity at 10 µM: 5%

## CN(Cc1ccco1)C[C@H]1OC[C@@H]2CCN(Cc3ccccn3)C[C@@H]21
  cytotoxicity at 10 µM: -3.22%

## O=C1[C@@H]2CC[C@@H](CN(C3CSCCSC3)C2)N1Cc1cscn1
  cytotoxicity at 10 µM: -15.1%

## COCCN1C(=O)CCC12CCC(NC(=O)c1cnccn1)CC2 (stereo not drawn)
  cytotoxicity at 10 µM: -6.19%
